Measured values published in article PMC10422018 (Molecular Therapy, 2023).

What was measured:
[1] = tested on: 3T3-L1 adipocytes; experiment: Glycerol release from 3T3-L1 adipocytes treated with C26 CM; format: cell-based, mouse; conditions: 24 h
[2] = Stability of the peptides in solution; format: physicochemical; conditions: peptide in solution
[3] = tested on: 3T3-L1 adipocytes; experiment: LPS-induced glycerol release from 3T3-L1 adipocytes; format: cell-based, mouse; conditions: 0.5 µM or 5 µM, 1µg/ml LPS, 24 h
Procedure, shortened: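 3T3-L1 preadipocytes were differentiated with 1 μg/mL insulin, 0.25 μM dexamethasone and 0.5 mM IBMX, then used 8–12 days post-differentiation. Glycerol was measured with a glycerol kit, either directly in culture medium or in Krebs-Ringer buffer (3% BSA, 5 mM glucose) collected over 2 h after a 1 h preincubation. Experiments were repeated at least 2–3 times, each with n ≥3 technical replicates.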

In the case of `NC(=O)c1ncn([C@@H]2O[C@H](COP(=O)(O)O)[C@@H](O)[C@H]2O)c1N` [AICAR, 5-aminoimidazole-4-carboxamide ribonucleotide], the “C26 CM-induced glycerol release” value ([1]; indicated concentrations of AICAR) is reported as “reduced C26 CM-induced glycerol release at higher doses”.

In the case of `C#CC[C@H](NC(=O)[C@H](CCCCN)NC(=O)[C@H](CCCCN)NC(=O)[C@H](Cc1c[nH]c2ccccc12)NC(=O)[C@H](CCCCN)NC(=O)[C@H](CCSC)NC(=O)[C@H](CCCNC(=N)N)NC(=O)[C@H](CCCNC(=N)N)NC(=O)[C@H](CC(N)=O)NC(=O)[C@H](CCC(N)=O)NC(=O)[C@H](Cc1ccccc1)NC(=O)[C@H](Cc1c[nH]c2ccccc12)NC(=O)[C@@H](NC(=O)[C@H](CCCCN)NC(=O)[C@@H](NC(=O)[C@H](CCC(N)=O)NC(=O)[C@@H](N)CCCNC(=N)N)[C@@H](C)CC)[C@@H](C)CC)C(=O)N[C@@H](CC(N)=O)C(=O)N[C@@H](Cc1c[nH]cn1)C(=O)N[C@H](C(=O)N[C@@H](CCSC)C(=O)N[C@@H](CC(C)C)C(=O)N[C@@H](CC(N)=O)C(=O)N[C@@H](Cc1c[nH]cn1)C(=O)N[C@@H](CC(C)C)C(=O)N[C@@H](Cc1ccc(O)cc1)C(=O)N[C@@H](C)C(=O)N[C@@H](CC(C)C)C(=O)N[C@@H](CO)C(=O)N[C@H](C(=O)N[C@@H](CCCCN)C(=O)N[C@@H](CC(=O)O)C(=O)NCC(=O)N[C@H](C(N)=O)C(C)C)[C@@H](C)CC)C(C)C` [Pen-X-ACIP], the “Degradation products in mass spectrometry” value [2] is reported as “No degradation products were detected”.

For MK8722, the “C26 CM-induced lipolysis (glycerol release)” value ([1]; 0.5 µM or 5 µM) was “reduced C26 CM-induced lipolysis dose dependently” and the LPS-induced glycerol release [3] was “inhibited”.
